Measurements reported in ChEMBL document CHEMBL1129798, “Analogues of 10-deazaaminopterin and 5-alkyl-5,10-dideazaaminopterin with the 4-substituted 1-naphthoyl group in the place of 4-substituted benzoyl” (J Med Chem, 1996).

Tests used:
[1] = tested on: L1210; test: In vitro cell growth inhibitory activity against L1210 cell line; format: functional, cell-based; conditions: Mus musculus
[2] = tested on: HL-60; test: In vitro cell growth inhibitory activity against HL60 cell line; format: functional, cell-based; conditions: Homo sapiens
[3] = tested on: CCRF S-180; test: In vitro cell growth inhibitory activity against S180 cell line; format: functional, cell-based; conditions: Mus musculus
[4] = tested on: Mus musculus; test: Compound was compared with MTX for in vivo activity against mammary adenocarcinoma E0771 infected mice at a dose of 48 mg/kg; T/C Treated to Control; format: functional
How it was run: (§1)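 E0771 mammary adenocarcinoma carried in mice, five mice per test group, with an untreated control group. Dosage is given in mg/kg. Average body weight change (g) and average tumor volume (mm3) were recorded at day 10. T/C is expressed relative to the control group.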

[5] = tested on: Mus musculus; test: Compound was compared with MTX for in vivo activity against mammary adenocarcinoma E0771 infected mice at a dose of 24 mg/kg; T/C Treated to Control; format: functional; how it was run: as §1

Structure (SMILES) | IC50 [1] [nM] | IC50 [2] [nM] | IC50 [3] [nM] | T/C [4] [%] | T/C [5] [%]
Nc1nc(N)c2nc(CCc3ccc(C(=O)NC(CCC(=O)O)C(=O)O)c4ccccc34)cnc2n1 (stereo unspecified) | 1.5 | 1.1 | 1.7 | 52 | 96
CCc1c(CCc2ccc(C(=O)NC(CCC(=O)O)C(=O)O)c3ccccc23)cnc2nc(N)nc(N)c12 (stereo unspecified) | 9 | 9.8 | 29 |  | 
Cc1c(CCc2ccc(C(=O)NC(CCC(=O)O)C(=O)O)c3ccccc23)cnc2nc(N)nc(N)c12 (stereo unspecified) | 8.8 | 9.4 | 29 |  | 
